These results are taken from ChEMBL document CHEMBL4145605, “Evodialones A and B: Polyprenylated Acylcyclopentanone Racemates with a 3-Ethyl-1,1-diisopentyl-4-methylcyclopentane Skeleton from Evodia lepta” (2018).

Converted amounts (≈) assume the structure as drawn. Some results are limits rather than exact numbers.

Type in all cases: functional
One experiment has as its system Staphylococcus aureus. In words: Antibacterial activity against Staphylococcus aureus ATCC 25923 measured after 16 hrs by turbidimetric method. The following applies: ATCC 25923, 16 h. The method, boiled down:
(§1)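 In vitro panel of four Gram-positive bacteria, three Gram-negative bacteria and six fungal strains. Activity is reported as MIC in μM. Culture and assay protocols follow an earlier method, with details in the Supporting Information.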

The test system of experiment [1] is Staphylococcus epidermidis. In words: Antibacterial activity against Staphylococcus epidermidis ATCC 12228 measured after 16 hrs by turbidimetric method. The note with it: ATCC 12228, 16 h. The method, boiled down:
as §1

Another experiment has as its system Bacillus subtilis. In words: Antibacterial activity against Bacillus subtilis ATCC 21332 measured after 16 hrs by turbidimetric method. The following applies: ATCC 21332, 16 h. The gist of the method: as §1
For another experiment, the system named is Enterococcus faecalis. In words: Antibacterial activity against Enterococcus faecalis ATCC 29212 measured after 16 hrs by turbidimetric method. The note with it: ATCC 29212, 16 h. The gist of the method: as §1
A further experiment relates to Escherichia coli. In words: Antibacterial activity against Escherichia coli ATCC 25922 measured after 16 hrs by turbidimetric method. The following applies: ATCC 25922, 16 h. The gist of the method: as §1
The next experiment relates to Klebsiella pneumoniae. In words: Antibacterial activity against Klebsiella pneumoniae ATCC 700603 measured after 16 hrs by turbidimetric method. The following applies: Klebsiella pneumoniae, 700603, 16 h. The gist of the method: as §1
The subject of the next experiment is Enterobacter cloacae. In words: Antibacterial activity against Enterobacter cloacae ATCC 700323 measured after 16 hrs by turbidimetric method. The following applies: ATCC 700323, 16 h. The gist of the method: as §1
A further experiment relates to Candida parapsilosis. In words: Antifungal activity against Candida parapsilosis ATCC 22019 measured after 48 hrs by turbidimetric method. The following applies: Lodderomyces parapsilosis, ATCC 22019, 48 h. The gist of the method:
as §1

The next experiment relates to Nakaseomyces glabratus. In words: Antifungal activity against Candida glabrata ATCC 2001 measured after 48 hrs by turbidimetric method. The note with it: CBS 138, 48 h. The method, boiled down:
as §1

Experiment [2] relates to Meyerozyma guilliermondii. In words: Antifungal activity against Candida guilliermondii ATCC 6260 measured after 48 hrs by turbidimetric method. The following applies: ATCC 6260, 48 h. The method, boiled down:
as §1

A further experiment relates to Clavispora lusitaniae. In words: Antifungal activity against Candida lusitaniae ATCC 34449 measured after 48 hrs by turbidimetric method. The note with it: ATCC 34449, 48 h. The method, boiled down: as §1
The test system of a further experiment is Pichia kudriavzevii. In words: Antifungal activity against Candida krusei ATCC 6258 measured after 48 hrs by turbidimetric method. The following applies: ATCC 6258, 48 h. The method, boiled down:
as §1

Another experiment concerns Candida albicans. In words: Antifungal activity against Candida albicans ATCC 60193 measured after 48 hrs by turbidimetric method. The note with it: ATCC 60193, 48 h. The gist of the method: as §1

As a reminder, the MIC is the smallest concentration in the dilution series that meets the test's criterion for growth inhibition. Low readings indicate inhibition by little substance, high ones a need for much substance. Take `COC(=O)[C@@]1(O)C(=O)[C@@]2(CC=C(C)C)C[C@H](O)C(C)(C)OC2=C1C(C)=O`: the MIC (in the experiment on Staphylococcus aureus; in experiment [1]; against Bacillus subtilis; in the experiment with Enterococcus faecalis; with Escherichia coli; in the experiment with Klebsiella pneumoniae) was above 200 µM throughout. Besides, the MIC in the experiment on Enterobacter cloacae was above 200 µM; in the experiment on Candida parapsilosis it was 17.1 µM (≈ 6.27 µg/mL); in the experiment on Nakaseomyces glabratus it was 34.2 µM (≈ 12.5 µg/mL); in experiment [2] it was 34.2 µM (≈ 12.5 µg/mL); against Clavispora lusitaniae, 68.3 µM (≈ 25 µg/mL); against Pichia kudriavzevii, 137 µM (≈ 50.1 µg/mL). In addition, the MIC against Candida albicans was determined as 137 µM (≈ 50.1 µg/mL).
Consider `COC(=O)[C@@]1(O)C(=O)[C@@]2(CC=C(C)C)C[C@@H](O)C(C)(C)OC2=C1C(C)=O`, for which the minimal inhibitory concentration (MIC) (against Staphylococcus aureus; in experiment [1]; against Bacillus subtilis; in the experiment on Enterococcus faecalis; with Escherichia coli; in the experiment on Klebsiella pneumoniae) was above 200 µM throughout. The minimal inhibitory concentration (MIC) (against Enterobacter cloacae; with Candida parapsilosis; with Nakaseomyces glabratus; in experiment [2]; against Clavispora lusitaniae; in the experiment on Pichia kudriavzevii) was above 200 µM each time. This compound yielded an MIC against Candida albicans above 200 µM.
Regarding `COC(=O)[C@]1(O)C(=O)[C@]2(CC=C(C)C)C[C@@H](O)C(C)(C)OC2=C1C(C)=O`, the MIC (against Staphylococcus aureus; in experiment [1]; against Bacillus subtilis; in the experiment on Enterococcus faecalis; in the experiment on Escherichia coli; in the experiment on Klebsiella pneumoniae) was above 200 µM in each case. Further, the MIC was above 200 µM in the experiment on Enterobacter cloacae; 17.1 µM (≈ 6.27 µg/mL) in the experiment on Candida parapsilosis; 34.2 µM (≈ 12.5 µg/mL) with Nakaseomyces glabratus; 68.3 µM (≈ 25 µg/mL) in experiment [2]; 68.3 µM (≈ 25 µg/mL) in the experiment on Clavispora lusitaniae; 137 µM (≈ 50.1 µg/mL) against Pichia kudriavzevii. In addition, the MIC with Candida albicans was 137 µM (≈ 50.1 µg/mL).
Regarding `C[C@@H]1[C@H](O)[C@@H](C)/C=C/C=C/C=C/C=C/C=C/C=C/C=C/[C@H](O[C@@H]2O[C@H](C)[C@@H](O)[C@H](N)[C@@H]2O)C[C@@H]2O[C@](O)(C[C@@H](O)C[C@@H](O)[C@H](O)CC[C@@H](O)C[C@@H](O)CC(=O)O[C@H]1C)C[C@H](O)[C@H]2C(=O)O` [AMPHOTERICIN B], the MIC in the experiment with Candida parapsilosis is below 0.5 µM; against Nakaseomyces glabratus, below 0.5 µM; in experiment [2], below 0.5 µM; in the experiment on Clavispora lusitaniae, 8.7 µM (≈ 8.04 µg/mL); in the experiment on Pichia kudriavzevii, below 0.5 µM; in the experiment with Candida albicans, below 0.5 µM.
